Measurements as given in ChEMBL document CHEMBL5653632, “PRMT5 inhibition disrupts splicing and stemness in glioblastoma” (Nat Commun, 2021).
Activity calls are given as the source filed them. The calls are words filed in the database; no cut-off is given here.

Key:
[1] = Antiproliferative activity against human BT94 cells incubated for 9 to 12 days by IncuCyte zoom live-cell imaging analysis; type: functional, cell-based
[2] = tested on: G411; assay: Inhibition of cell growth in human G411 cells pretreated with compound for 14 days followed by compound washout and measured after 14 days; type: functional, cell-based; conditions: time 14.0 day
Method in brief: (§1)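 GSC lines were treated with 1 µM for 14 days. Compound was then washed out, and growth was followed for a further 14 days.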

[3] = biological target: Protein arginine N-methyltransferase 5 (Homo sapiens) (UniProt O14744); assay: Inhibition of PRMT5 in human G583 cells assessed as reduction in SDMA level at 1 uM after 5 days by Western blot analysis; type: cell-based; conditions: time 5.0 day
Method in brief: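 Symmetric dimethylarginine on SmB/B' was measured by western blot with IRDye secondary antibodies and infrared imaging.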

[4] = tested on: G837; assay: Inhibition of cell growth in human G837 cells pretreated with compound for 14 days followed by compound washout and measured after 14 days; type: functional, cell-based; conditions: time 14.0 day; method in brief: as §1
[5] = tested on: G583; assay: Antiproliferative activity against human G583 cells at 1 uM incubated for 9 to 12 days by IncuCyte zoom live-cell imaging analysis; type: functional, cell-based; conditions: time 9-12 day
Method in brief: (§2)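 Adherent GSCs were cultured in serum-free medium with EGF and bFGF on poly-L-ornithine/laminin and plated in triplicate in 96-well plates. They were treated at 1 µM, with 1 µM SGC2096 or 0.05% DMSO as controls, for 9–12 days or until DMSO wells were confluent. Medium with drug was refreshed every 5 days. IncuCyte confluence was imaged every 8 h and normalized to each well's initial confluence.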

[6] = Antiproliferative activity against human BT238 cells incubated for 9 to 12 days by IncuCyte zoom live-cell imaging analysis; type: functional, cell-based
[7] = Antiproliferative activity against human BT67 cells incubated for 9 to 12 days by IncuCyte zoom live-cell imaging analysis; type: functional, cell-based
[8] = Antiproliferative activity against human G719 cells incubated for 9 to 12 days by IncuCyte zoom live-cell imaging analysis; type: functional, cell-based
Method in brief: (§3)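 Adherent GSC lines on poly-L-ornithine/laminin in serum-free EGF/bFGF medium were exposed to nine concentrations from 3 nM to 30 µM, with three technical replicates per dose. Exposure lasted 9–20 days until DMSO controls were confluent, with drug-containing medium refreshed every 5 days. IncuCyte confluence was normalized to DMSO. Curves were built at the 95th percentile of DMSO time-to-confluence, and AAC was derived with PharmacoGx.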

[9] = Antiproliferative activity against human G752 cells incubated for 9 to 12 days by IncuCyte zoom live-cell imaging analysis; type: functional, cell-based; method in brief: as §3
[10] = tested on: G561; assay: Antiproliferative activity against human G561 cells at 1 uM incubated for 9 to 12 days by IncuCyte zoom live-cell imaging analysis; type: functional, cell-based; conditions: time 9-12 day; method in brief: as §2
[11] = tested on: G561; assay: Inhibition of cell growth in human G561 cells pretreated with compound for 14 days followed by compound washout and measured after 14 days; type: functional, cell-based; conditions: time 14.0 day; method in brief: as §1
[12] = Antiproliferative activity against human BT119 cells incubated for 9 to 12 days by IncuCyte zoom live-cell imaging analysis; type: functional, cell-based
[13] = Antiproliferative activity against human G613 cells incubated for 9 to 12 days by IncuCyte zoom live-cell imaging analysis; type: functional, cell-based; method in brief: as §3
[14] = Antiproliferative activity against human G567 cells incubated for 9 to 12 days by IncuCyte zoom live-cell imaging analysis; type: functional, cell-based; method in brief: as §3
[15] = Antiproliferative activity against human G571 cells incubated for 9 to 12 days by IncuCyte zoom live-cell imaging analysis; type: functional, cell-based; method in brief: as §3
[16] = tested on: G583; assay: Inhibition of cell growth in human G583 cells pretreated with compound for 14 days followed by compound washout and measured after 14 days; type: functional, cell-based; conditions: time 14.0 day; method in brief: as §1
[17] = Antiproliferative activity against human G637 cells incubated for 9 to 12 days by IncuCyte zoom live-cell imaging analysis; type: functional, cell-based; method in brief: as §3
[18] = Antiproliferative activity against human BT301 cells incubated for 9 to 12 days by IncuCyte zoom live-cell imaging analysis; type: functional, cell-based
[19] = Antiproliferative activity against human G584 cells incubated for 9 to 12 days by IncuCyte zoom live-cell imaging analysis; type: functional, cell-based; method in brief: as §3
[20] = Antiproliferative activity against human BT189 cells incubated for 9 to 12 days by IncuCyte zoom live-cell imaging analysis; type: functional, cell-based
[21] = tested on: G411; assay: Antitumor activity against human G411 xenografted in NSG mouse assessed as mean survival time at 50 mg/kg, po administered as 3 days on and 4 days off schedule for 4 cycles (reference value: 30 days); type: functional; conditions: time 28 day
Method in brief: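 Female NSG mice, 5–10 weeks old, 12 per group. 2 × 10^4 G411 cells were injected stereotactically into the forebrain, 3 mm deep. Oral gavage started 1 week later in vehicle of 1% HEC/0.25% Tween 80/0.05% antifoam, given daily for 3 days then 4 days off, for 4 cycles or until end point. Mice were euthanized at neurological symptoms with domed head. Survival was compared by log-rank test.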

[22] = Antiproliferative activity against human BT50 cells incubated for 9 to 12 days by IncuCyte zoom live-cell imaging analysis; type: functional, cell-based
[23] = Drug concentration in NSG mouse brain at 100 mg/kg, po measured after 24 hrs; type: ADME, organism-based; conditions: read-out: Ct
Method in brief: (§4)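 Single oral gavage to NSG mice (n = 3) at 25, 50 or 100 mg/kg; a 10× DMSO stock was diluted into 1% HEC/0.25% Tween 80/0.05% antifoam. Sacrifice at 24 h. Plasma came from cardiac-puncture blood. Brains were taken after PBS transcardiac perfusion and flash frozen. LC-MS quantitation used a 10-point standard curve of 10–10,000 ng/mL.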

[24] = tested on: G411; assay: Antitumor activity against human G411 cells xenografted in NSG mouse assessed as reduction in dense cell growth at 50 mg/kg, po administered as 3 days on and 4 days off schedule for 4 cycles; type: functional, organism-based; conditions: time 28.0 day
Method in brief: (§5)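 Female NSG mice aged 5–10 weeks received 2 × 10^4 G411 GSCs stereotaxically into the forebrain (2 mm lateral, 1 mm posterior to bregma, 3 mm deep). From 1 week post-implant, mice got 50 mg/kg by oral gavage in 1% HEC/0.25% Tween 80/0.05% antifoam, 3 days on/4 off, for 4 cycles or until endpoint. Endpoint brains went to H&E; tumor tissue went to SDMA western blot.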

[25] = Toxicity in NSG mouse assessed as tolerability at 50 mg/kg, po administered as 3 days on and 4 days off schedule and measured upto 8 weeks; type: organism-based; conditions: in vivo, 1344 h
Method in brief: (§6)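 NSG mice, 3 per group, dosed orally in weekly cycles of 3 days on and 4 days off. Weight and condition were recorded twice weekly. Mice losing more than 20% body weight were sacrificed.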

[26] = Toxicity in NSG mouse assessed as body weight loss at 50 mg/kg, po administered every other day for 3 weeks; type: organism-based; conditions: in vivo, 504 h
[27] = Drug concentration in NSG mouse plasma at 100 mg/kg, po measured after 24 hrs; type: ADME, organism-based; method in brief: as §4
[28] = Toxicity in NSG mouse assessed as body weight loss at 50 mg/kg, po administered as 3 days on and 4 days off schedule and measured upto 8 weeks; type: organism-based; conditions: in vivo, 1344 h; method in brief: as §6
[29] = tested on: G411; assay: In vivo inhibition of PRMT5 in human G411 cells xenografted in NSG mouse assessed as reduction in SDMA level at 50 mg/kg, po administered as 3 days on and 4 days off schedule for 4 cycles; type: functional, organism-based; conditions: time 28.0 day; method in brief: as §5

Chain of Protein arginine N-methyltransferase 5 (Homo sapiens) (O14744 whole entry): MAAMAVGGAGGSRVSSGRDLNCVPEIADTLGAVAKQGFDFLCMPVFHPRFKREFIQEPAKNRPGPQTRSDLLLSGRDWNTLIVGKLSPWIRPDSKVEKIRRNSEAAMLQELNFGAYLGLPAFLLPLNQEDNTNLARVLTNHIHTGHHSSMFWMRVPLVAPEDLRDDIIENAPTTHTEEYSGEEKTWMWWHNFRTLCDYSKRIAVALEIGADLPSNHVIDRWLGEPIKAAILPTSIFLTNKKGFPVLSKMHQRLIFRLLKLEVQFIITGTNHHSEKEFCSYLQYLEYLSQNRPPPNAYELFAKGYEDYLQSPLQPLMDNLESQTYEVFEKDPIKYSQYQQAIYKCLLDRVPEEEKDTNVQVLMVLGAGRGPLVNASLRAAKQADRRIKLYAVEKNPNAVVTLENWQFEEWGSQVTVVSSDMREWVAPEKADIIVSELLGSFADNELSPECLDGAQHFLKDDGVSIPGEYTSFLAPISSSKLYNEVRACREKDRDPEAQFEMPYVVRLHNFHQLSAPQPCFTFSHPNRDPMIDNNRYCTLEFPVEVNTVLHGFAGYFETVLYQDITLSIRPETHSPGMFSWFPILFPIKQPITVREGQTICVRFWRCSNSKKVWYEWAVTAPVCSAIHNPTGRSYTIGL

For O=C(NC[C@H](O)CN1CCc2ccccc2C1)c1ccnc(NC2CCC2)c1, the IC50 [1] was 60 nM, the inhibition [2] was “inactive” and the inhibition [3] was “Active”. The inhibition [4] was “inactive”, the Activity [5] was “Active” and the IC50 [6] was 150 nM. The IC50 [7] was 50 nM, the IC50 [8] was 9230 nM and the EC50 [9] was 50 nM. For the same compound, the Activity [10] was “Active”, the inhibition [11] was “inactive” and the IC50 [12] was 8640 nM. The IC50 [13] was 19200 nM, the IC50 [14] was 29300 nM and the IC50 [15] was 45600 nM. For the same compound, the inhibition [16] was “Active”, the IC50 [17] was 340 nM and the IC50 [18] was 100 nM. The IC50 [19] was 39000 nM and the IC50 [20] was 110 nM.
With Nc1ncnc2c1ccn2[C@@H]1O[C@H]([C@H](O)c2ccccc2)[C@@H](O)[C@H]1O the Time [21] was 37 days, the IC50 [22] was 20 nM and the inhibition [3] was “Active”. The Activity [5] was “Active”, the Activity [10] was “Active” and the concentration at 24 h [23] was 269 nM. For the same compound, the IC50 [12] was 230 nM, the Activity [24] was “Active” and the Activity [25] was “Non-Toxic”. The Activity [26] was > 20%, the concentration at 24 h [27] was 159 nM and the Activity [28] was < 10%. The inhibition [29] was “Active”.
